Results: ChEMBL document CHEMBL1153806, “Preclinical efficacy of a carboxylesterase 2-activated prodrug of doxazolidine” (J Med Chem, 2009)
The source made the active and inactive calls. No cut-off for these calls is given here.

How the values were obtained:
Mus musculus [1] = assay: Toxicity in athymic nude mouse xenografted with human NCI-H1435 cells expressing CES2 gene assessed as lipid […] in hepatocytes administered with six iv injection of 3 to 4 mg/kg by hematoxylin/eosin staining-based microscopy; assay type: organism-based, Hepatocyte; parameters: dose 3-4 mg/kg, route intravenous
How it was run: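 Female athymic nude mice, 4–6 weeks old, 10 per group. About 2 × 10⁶ H1435 cells were implanted s.c. into the left flank. I.v. tail-vein doses (Dox-equivalent) were given on days 7, 14, 21, 56, 63 and 70 in 5% DMSO/95% D5W. At sacrifice, organs were fixed in 10% formalin for 24 h and paraffin-embedded. Sections were cut at 4 µm and stained with hematoxylin/eosin for microscopy.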

HepG2 = assay: Antitumor activity against human HepG2 cells expressing CES2 gene xenografted in NOD/SCID mouse assessed as inhibition of tumor growth at 4 to 5 mg/kg, iv administered on day 7, 14 and 21 after tumor implantation; assay type: functional, organism-based
How it was run: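 NOD/SCID females, 4–6 weeks old, each given ~1.5 × 10⁷ N-Hep G2 cells s.c. in the left flank; 10 mice/group. Dosed i.v. by tail vein on days 7, 14 and 21, in mg/kg Dox-equivalent, from DMSO diluted into D5W (5% DMSO/95% D5W), 100 µL/mouse. Vehicle-only controls. The 3 mg/kg group was redosed at 5 mg/kg on days 45 and 52. Tumor volume (π × short diameter² × long diameter/6) measured weekly.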

Mus musculus [2] = assay: Toxicity in athymic nude mouse xenografted with human NCI-H1435 cells expressing CES2 gene assessed as uniformity in punktate staining pattern of hepatocytes administered with six iv injection of 2.5 mg/kg by hematoxylin/eosin staining-based microscopy; assay type: organism-based, Hepatocyte; parameters: dose 2.5 mg/kg, route intravenous
How it was run: (§1)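 Hearts and livers taken from the H1435 nude-mouse study (six i.v. injections) after CO₂/cervical dislocation. Fixed in 10% formalin for 24 h, paraffin-embedded, and cut at 4 µm. Slides deparaffinized in xylene and ethanol, stained with Mayer's hematoxylin for 2 min, blued in 1% ammonium hydroxide, and counterstained with eosin for 30 s. Examined by light microscopy.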

NCI-H1435 [3] = assay: Antitumor activity against human NCI-H1435 cells expressing CES2 gene xenografted in athymic nude mouse assessed as inhibition of tumor growth at 2.5 mg/kg, iv administered on day 7, 14 and 21 after tumor implantation; assay type: functional, organism-based; parameters: dose 2.5 mg/kg
How it was run: (§2)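 Athymic nude females, 4–6 weeks old, given ~2 × 10⁶ H1435 cells s.c. in the left flank on day 0; 10 mice/group. I.v. tail-vein doses (Dox-equivalent mg/kg) in 5% DMSO/95% D5W on days 7, 14 and 21, with all groups retreated on days 56, 63 and 70; vehicle controls. Caliper volume π × short² × long/6. Cube roots analysed with day-7 size as baseline covariate, by period.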

NCI-H1435 [4] = assay: Antitumor activity against human NCI-H1435 cells expressing CES2 gene xenografted in athymic nude mouse assessed as reduction in tumor size at 2.5 mg/kg, iv administered on day 7, 14 and 21 after tumor implantation; assay type: functional, organism-based; parameters: dose 2.5 mg/kg; how it was run: as §2
NCI-H1435 [5] = assay: Antitumor activity against human NCI-H1435 cells expressing CES2 gene xenografted in pentyl PABC-doxazolidine-pretreated athymic nude mouse assessed as inhibition of tumor growth at 2.5 mg/kg, iv administered on day 56 after tumor implantation; assay type: functional, organism-based; parameters: dose 2.5 mg/kg; how it was run: as §2
NCI-H1435 [6] = assay: Antitumor activity against human NCI-H1435 cells expressing CES2 gene xenografted in athymic nude mouse assessed as slowing of tumor growth at 2.5 mg/kg, iv administered as three weekly infusion from day 21 to 56 after tumor implantation; assay type: functional, organism-based; parameters: dose 2.5 mg/kg; how it was run: as §2
Mus musculus [7] = assay: Toxicity in NOD/SCID mouse xenografted with human HepG2 cells expressing CES2 gene assessed as occurrence of diarrhea at 3 mg/kg, iv administered on day 7, 14 and 21 after tumor implantation; assay type: organism-based; parameters: dose 3 mg/kg, route intravenous; settings: in vivo
Mus musculus [8] = assay: Toxicity in athymic nude mouse xenografted with human NCI-H1435 cells expressing CES2 gene assessed as vacuolar damage in ileum administered with six iv injection of 2.5 mg/kg by hematoxylin/eosin staining-based microscopy; assay type: organism-based; parameters: dose 2.5 mg/kg, route intravenous; settings: in vivo
How it was run: (§3)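 Kidney and ileum taken from the H1435 nude-mouse study (six i.v. injections). Formalin-fixed for 24 h, paraffin-embedded, and cut into 4 µm sections. Sections deparaffinized in xylene, rehydrated through an ethanol series, stained in Harris hematoxylin for 50 s with eosin, then dehydrated and mounted. Morphology assessed by microscopy.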

Mus musculus [9] = assay: Toxicity in athymic nude mouse xenografted with human NCI-H1435 cells expressing CES2 gene assessed as occurrence of fatty liver administered with six iv injection of 2.5 mg/kg by hematoxylin/eosin staining-based microscopy; assay type: organism-based; parameters: dose 2.5 mg/kg, route intravenous; settings: in vivo; how it was run: as §1
Mus musculus [10] = assay: Toxicity in athymic nude mouse xenografted with human NCI-H1435 cells expressing CES2 gene assessed as inflammatory cell infiltration in ileum administered with six iv injection of 2.5 mg/kg by hematoxylin/eosin staining-based microscopy; assay type: organism-based; parameters: dose 2.5 mg/kg, route intravenous; settings: in vivo; how it was run: as §3
Mus musculus [11] = assay: Toxicity in athymic nude mouse xenografted with human NCI-H1435 cells expressing CES2 gene assessed as occurrence of diarrhea at 3 to 4 mg/kg, iv administered on day 7, 14 and 21 after tumor implantation; assay type: organism-based; parameters: dose 3-4 mg/kg, route intravenous; settings: in vivo
Mus musculus [12] = assay: Toxicity in athymic nude mouse xenografted with human NCI-H1435 cells expressing CES2 gene assessed as vacuolar degeneration of kidney tissue administered with six iv injection of 2.5 mg/kg by hematoxylin/eosin staining-based microscopy; assay type: organism-based; parameters: dose 2.5 mg/kg, route intravenous; settings: in vivo; how it was run: as §3
Mus musculus [13] = assay: Toxicity in athymic nude mouse xenografted with human NCI-H1435 cells expressing CES2 gene assessed as appearance of fibrotic damage in heart tissue administered with six iv injection of 2.5 mg/kg by hematoxylin/eosin staining-based microscopy; assay type: organism-based; parameters: dose 2.5 mg/kg, route intravenous; settings: in vivo; how it was run: as §1
[14] = Toxicity in NOD/SCID mouse xenografted with human HepG2 cells expressing CES2 gene assessed as mortality rate at 3 mg/kg, iv administered on day 7, 14 and 21 after tumor implantation; assay type: organism-based; parameters: dose 3 mg/kg, route intravenous; settings: in vivo, read-out: Activity
How it was run: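 Female NOD/SCID mice, 4–6 weeks old, 10 per group. About 1.5 × 10⁷ N-Hep G2 cells were injected s.c. into the left flank. Tail-vein i.v. dosing (mg/kg Dox-equivalent weight) was given on days 7, 14 and 21. Vehicle was 5% DMSO/95% D5W, and controls received vehicle only. Body weight was measured weekly over the first 5 weeks. Survival was followed to study end.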

Mus musculus [15] = assay: Toxicity in athymic nude mouse xenografted with human NCI-H1435 cells expressing CES2 gene assessed as occurrence of cardiomyocyte necrosis administered with six iv injection of 2.5 mg/kg by hematoxylin/eosin staining-based microscopy; assay type: organism-based; parameters: dose 2.5 mg/kg, route intravenous; settings: in vivo; how it was run: as §1
Mus musculus [16] = assay: Toxicity in athymic nude mouse xenografted with human NCI-H1435 cells expressing CES2 gene at 3 to 4 mg/kg, iv administered on day 7, 14 and 21 after tumor implantation; assay type: organism-based; parameters: dose 3-4 mg/kg, route intravenous; settings: in vivo
NCI-H1435 [17] = assay: Antitumor activity against human NCI-H1435 cells expressing CES2 gene xenografted in pentyl PABC-doxazolidine-pretreated athymic nude mouse assessed as inhibition of tumor growth at 2.5 mg/kg, iv administered on day 63 after tumor implantation; assay type: functional, organism-based; parameters: dose 2.5 mg/kg; how it was run: as §2
Mus musculus [18] = assay: Toxicity in athymic nude mouse xenografted with human NCI-H1435 cells expressing CES2 gene assessed as myofibril disorganization and vacuolization of heart tissue administered with six iv injection of 2.5 mg/kg by hematoxylin/eosin staining-based microscopy; assay type: organism-based; parameters: dose 2.5 mg/kg, route intravenous; settings: in vivo; how it was run: as §1
NCI-H1435 [19] = assay: Antitumor activity against human NCI-H1435 cells expressing CES2 gene xenografted in pentyl PABC-doxazolidine-pretreated athymic nude mouse assessed as inhibition of tumor growth at 2.5 mg/kg, iv administered on day 70 after tumor implantation; assay type: functional, organism-based; parameters: dose 2.5 mg/kg; how it was run: as §2

| SMILES | Activity (Mus musculus [1]) | inhibition (HepG2) | Activity (Mus musculus [2]) | inhibition (NCI-H1435 [3]) | Activity (NCI-H1435 [4]) | inhibition (NCI-H1435 [5]) | Activity (NCI-H1435 [6]) | Activity (Mus musculus [7]) | Activity (Mus musculus [8]) | Activity (Mus musculus [9]) | Activity (Mus musculus [10]) | Activity (Mus musculus [11]) | Activity (Mus musculus [12]) | Activity (Mus musculus [13]) | mortality [14] [%] | Activity (Mus musculus [15]) | Activity (Mus musculus [16]) | inhibition (NCI-H1435 [17]) | Activity (Mus musculus [18]) | inhibition (NCI-H1435 [19]) |
| --- | --- | --- | --- | --- | --- | --- | --- | --- | --- | --- | --- | --- | --- | --- | --- | --- | --- | --- | --- | --- |
| COc1cccc2c1C(=O)c1c(O)c3c(c(O)c1C2=O)C[C@@](O)(C(=O)CO)C[C@@H]3O[C@H]1C[C@@H]2NCO[C@@H]2[C@H](C)O1 [DOXAZOLIDINE] | Toxic |  |  |  |  |  |  |  |  |  |  |  |  |  |  |  |  |  |  |  |
| COc1cccc2c1C(=O)c1c(O)c3c(c(O)c1C2=O)C[C@@](O)(C(=O)CO)C[C@@H]3O[C@H]1C[C@H](N)[C@H](O)[C@H](C)O1 [DOXORUBICIN] | Toxic | Active | Non-toxic | Active | Active | inactive | Active | Non-toxic | Non-toxic | Non-toxic | Non-toxic | Non-toxic | Toxic | Toxic | 70 | Toxic | Non-toxic | inactive | Toxic | inactive |
